Active and inactive are the calls of the source. No rule for the calls is given here.
Columns and labels:
[1] = Selectivity for Trypanosoma cruzi triosephosphate isomerase over human triosephosphate isomerase
[2] = test system: Trypanosoma cruzi; assay: Antiparasitic activity against Trypanosoma cruzi T2 epimastigotes assessed as growth inhibition at 25 uM after 5 days; type: functional
Outline: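 Late-log epimastigotes were grown axenically at 28 °C in BHI-tryptose with 5% fetal calf serum and seeded at 2×10^6/mL in medium containing compound (DMSO stock; final DMSO ≤1%, 1% DMSO control). Growth was read as A590 at day 0 and day 5. Inhibition = {1 − [(Ap − A0p)/(Ac − A0c)]} × 100. Means of two experiments.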

[3] = target: Triosephosphate isomerase, glycosomal (Trypanosoma cruzi) (UniProt P52270); assay: Inhibition of Trypanosoma cruzi triosephosphate isomerase at 400 uM after 2 hrs
Outline: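 Recombinant E. coli-expressed enzyme, dialyzed into 100 mM triethanolamine/10 mM EDTA pH 7.4, was incubated with compound (DMSO stock) in 100 mM triethanolamine, 10 mM EDTA, pH 7.4, 10% DMSO at 36 °C for 2 h. An aliquot was then assayed for activity (glyceraldehyde 3-phosphate to dihydroxyacetone phosphate, α-glycerol phosphate dehydrogenase-coupled) with 5 ng enzyme. Irreversible inhibition was scored as loss of activity; means of two experiments.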

Chain of Triosephosphate isomerase, glycosomal (Trypanosoma cruzi) (P52270 whole entry): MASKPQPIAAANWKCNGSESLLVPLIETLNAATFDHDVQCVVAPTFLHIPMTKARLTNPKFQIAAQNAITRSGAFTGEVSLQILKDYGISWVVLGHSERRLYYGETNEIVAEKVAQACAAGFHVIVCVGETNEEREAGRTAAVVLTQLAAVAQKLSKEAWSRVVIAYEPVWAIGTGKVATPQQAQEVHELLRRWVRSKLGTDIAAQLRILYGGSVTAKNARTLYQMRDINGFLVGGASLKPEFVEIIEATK

Row | Structure (SMILES) | Ratio [1] | Activity [2] | inhibition [3] [%]
1 | CC(=O)CN1C(=O)c2ccccc2C1=O | > 4 | Active | 30
2 | O=C(O)c1ccc(-c2nsc(CO)n2)cc1 | > 4 | Active | 15
3 | C=CCNC(=S)N/N=C/c1ccc2c(c1)=[N+]([O-])C(C)(C)[N+]=2[O-] | > 4 | Active | 33
4 | [O-][n+]1onc2ccc(CBr)cc21 | > 4 | Active | 10
5 | Cn1c2ccc(Cl)cc2c(-c2ccccc2)[n+]1[O-] | > 4 | Active | 16
6 | C=C(C)CNC(=O)Oc1ccccc1 | > 4 | Active | 48
7 | CSc1ccc(/C=C/C(=O)c2ccccc2)cc1 | > 4 | Active | 14
8 | CC1(C)[N+]([O-])=c2ccc(C3OCCO3)cc2=[N+]1[O-] | > 4 | Active | 36
9 | Cc1nnc[n+]([O-])c1/C=C/c1ccc(Cl)cc1 | > 4 | Active | 15
10 | [O-][n+]1onc2ccc(/C=C\c3ccccc3)cc21 | > 4 | Active | 0
11 | Cc1nnc[n+]([O-])c1/C=C/c1ccc2c(c1)OCO2 | > 4 | Active | 40
12 | CCCCNC(=O)N/N=C/C=C/c1ccc([N+](=O)[O-])o1 | > 4 | Active | 1
13 | NC1=NS(=O)(=O)N=C(N)C1 | > 4 | Active | 0
14 | [O-][n+]1onc(-c2ccccc2)c1CN1CCSCC1 | > 4 | Active | 47
15 | C=CCNC(=S)N/N=C/C=C/c1ccco1 | > 4 | Active | 15
16 | [O-][n+]1onc2ccc(/C=C\c3ccc(Cl)cc3)cc21 | > 4 | Active | 5
17 | [O-][n+]1onc(-c2ccccc2)c1CCl | > 4 | Active | 65
18 | CCCCNC(=O)N/N=C/c1ccc2no[n+]([O-])c2c1 | > 4 | Active | 38
19 | [O-][n+]1onc(-c2ccccc2)c1CN1CCN(c2ncccn2)CC1 | > 4 | Active | 8
20 | Cc1c(CNc2cccc3ccccc23)no[n+]1[O-] | > 4 | Active | 41
21 | O=[N+]([O-])c1ccccc1/C=N/N1CCOCC1 | > 4 | Active | 28
22 | CCCN(CCOCCn1nc(OCc2ccccc2)c2cc([N+](=O)[O-])ccc21)CCC(C)C1CC=C(C)CC1 (stereo not given) | > 4 | Active | 0
23 | Cc1c(C)[n+]([O-])c2cc(C=O)ccc2[n+]1[O-] | > 4 | Active | 11

Row | Structure (SMILES) | Ratio [1] | Activity [2] | inhibition [3] [%]
24 | CCCCNC(=O)/C=C/c1ccc([N+](=O)[O-])o1 | > 4 | Active | 25
25 | Cc1c(C(=O)Nc2ccccc2)[n+]([O-])c2cc(CNC/C=C/c3ccccc3)ccc2[n+]1[O-] | > 4 | Active | 23
26 | O=C(/C=C/c1ccc([N+](=O)[O-])o1)NC12CC3CC(CC(C3)C1)C2 | > 4 | Active | 16
27 | C=CCNC(=S)N/N=C/c1ccco1 | > 4 | Active | 12
28 | C=CCNC(=S)N/N=C/c1ccc2c(c1)[n+]([O-])c(C#N)c(N)[n+]2[O-] | > 4 | Active | 45
29 | CC(=O)Oc1c(C)c(C)c2c(c1C)CCC(C)(C(=O)NCCO[N+](=O)[O-])O2 (stereo not given) | – | – | 7
30 | O=[N+]([O-])c1ccc2c(c1)[n+]([O-])c1n2CCOC1 | > 4 | Active | 14
31 | O=[N+]([O-])c1ccc2c(c1)c(OCc1ccccc1)nn2CCCCCN1CCCCC1 | > 4 | Active | 0
32 | C=CCNC(=S)N/N=C/c1ccc([N+](=O)[O-])o1 | > 4 | Active | 6
33 | [O-][n+]1onc(-c2ccccc2)c1CNc1ccc(Br)cc1 | > 4 | Active | 48
34 | COCCNC(=O)/C=C/c1ccc([N+](=O)[O-])o1 | > 4 | Active | 0
35 | [O-][n+]1onc2ccc(/C=N/O)cc21 | > 4 | Active | 27
36 | CCOC(=O)/C=C/c1ccc([N+](=O)[O-])o1 | > 4 | Active | 3
37 | [O-][n+]1onc2ccc(/C=C/c3ccccc3)cc21 | > 4 | Active | 66
38 | [O-][n+]1onc2ccc(C=Cc3ccc(C(F)(F)F)cc3)cc21 | > 4 | Active | 33
39 | CCCCNS(=O)(=O)NCCCC | > 4 | Active | 0
40 | O=[N+]([O-])c1ccc(N2CCSCC2)c([N+](=O)[O-])c1 | > 4 | Active | 20
41 | O=C(Oc1ccccc1)N1CCN(C/C=C/c2ccccc2)CC1 | > 4 | Active | 21
42 | CCCN(CCC(C)C1CC=C(C)CC1)Cc1ccc2c(c1)=[N+]([O-])C(C)(C)[N+]=2[O-] (stereo not given) | > 4 | Active | 4
43 | CNC(=S)N/N=C/C=C/c1ccc([N+](=O)[O-])o1 | > 4 | Active | 9
44 | COCCNC(=O)N/N=C/c1ccc([N+](=O)[O-])o1 | > 4 | Active | 5
45 | COCCNC(=O)N/N=C/c1ccc2no[n+]([O-])c2c1 | > 4 | Active | 3
46 | CCCCCCCNC(=O)N/N=C/c1ccc([N+](=O)[O-])o1 | > 4 | Active | 60

Row | Structure (SMILES) | Ratio [1] | Activity [2] | inhibition [3] [%]
47 | C=CCNC(=S)N/N=C/C=C/c1ccc([N+](=O)[O-])o1 | > 4 | Active | 12
48 | Cc1n(O)c2ccc(Br)cc2[n+]1[O-] | > 4 | Active | 4
49 | O=c1c2cc([N+](=O)[O-])ccc2n2n1CCOCC2 | > 4 | Active | 12
50 | O=C(/C=C/c1cccs1)c1ccccc1O | > 4 | Active | 25
51 | [O-][N+]1=c2ccccc2=[N+]([O-])C12CCCC2 | > 4 | Active | 12
52 | COc1ccc(C(=O)/C=C/c2ccc3no[n+]([O-])c3c2)cc1 | > 4 | Active | 45
53 | CN(C)CCCNS(=O)(=O)NCCCN(C)C | > 4 | Active | 0
54 | CCCCCCNC(=O)N/N=C/C=C/c1ccc([N+](=O)[O-])o1 | > 4 | Active | 72
55 | C=CCNC(=S)N/N=C/c1ccc2c(c1)[n+]([O-])c(C)c(C)[n+]2[O-] | > 4 | Active | 42
56 | COCCNC(=O)N/N=C/c1ccc([N+](=O)[O-])s1 | > 4 | Active | 15
57 | CCCCNC(=O)N/N=C/c1c(C)no[n+]1[O-] | > 4 | Active | 2
58 | Cc1ccc2c(c1)=[N+]([O-])C1(CCCC1)[N+]=2[O-] | > 4 | Active | 27
59 | C=CCNC(=S)N/N=C/C=C/c1ccc([N+](=O)[O-])s1 | > 4 | Active | 26
60 | COc1ccc(C=O)cc1-c1cc(C=O)ccc1O | > 4 | Active | 32
61 | O=C(/C=C/c1ccc([N+](=O)[O-])o1)NCCCl | > 4 | Active | 13
62 | Cc1c(/C=C/c2ccc(N(C)C)cc2)[n+]([O-])cn[n+]1[O-] | > 4 | Active | 26
63 | N#Cc1c2ccccc2[n+]([O-])n1-c1ccc2ccccc2c1 | > 4 | Active | 19
64 | [O-][n+]1onc2ccc(C=Cc3ccccc3F)cc21 | > 4 | Active | 9
65 | CC1(C)[N+]([O-])=c2ccc(COc3ccc(C=O)cc3)cc2=[N+]1[O-] | > 4 | Active | 26
66 | COC(=O)N/N=C/c1c(C)no[n+]1[O-] | > 4 | Active | 2
67 | N#Cc1c(N)[n+]([O-])c2ccc(CN3CCN(C/C=C/c4ccccc4)CC3)cc2[n+]1[O-] | > 4 | Active | 18
68 | [O-][n+]1onc(-c2ccccc2)c1CO | – | – | 23
